Data reported in ChEMBL document CHEMBL3352430, “4-Aminopyridyl-based CYP51 inhibitors as anti-Trypanosoma cruzi drug leads with improved pharmacokinetic profile and in vivo potency” (J Med Chem, 2014).
Calls of active or inactive are those of the source. No cut-off for these calls is given here.

Tests used:
Liver [1] = assay: Drug uptake in mouse liver at 50 mg/kg, po in 20% Kolliphor measured at 8 hrs post dose; type: ADME, organism-based; parameters: dose 50 mg/kg, route oral; conditions: in vivo
In short: (§1)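 Female Swiss Webster mice, 8 weeks old, given a single 50 mg/kg oral gavage dose in 20% HPβCD or 20% Kolliphor. Tissues taken from three mice at 2 and 8 h post dose. Homogenized by probe sonication in PBS (1:4 w/v), protein precipitated with acetonitrile, and compound measured by LC-MS/MS in μM.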

Trypanosoma cruzi [2] = assay: Antitrypanosomal activity against Trypanosoma cruzi Y luc infected in mouse assessed as inhibition of parasitemia at 25 mg/kg, po bid in 20% HP-beta-CD administered for 4 consecutive days starting on day 3 of infection measured on day 7 post infection relative to vehicle-treated control; type: functional, organism-based; parameters: dose 25 mg/kg
In short: (§2)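 Female Swiss Webster mice, 8 weeks old, infected ip with 10^5 T. cruzi Y luc trypomastigotes. Only mice with detectable luminescence on day 3 were treated. Compound given by oral gavage bid for four days, as a suspension in 20% HPβCD or a solution in 20% Kolliphor, five mice per group. Vehicle group and benznidazole 50 mg/kg served as controls. On day 7, mice were injected ip with 150 mg/kg d-luciferin and imaged after 5 min under isoflurane. Percent inhibition calculated against untreated mice; two-tailed paired t test.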

[3] = Half life in mouse at 50 mg/kg, po in 20% HP-beta-CD; type: ADME, organism-based; parameters: dose 50 mg/kg, route oral; conditions: in vivo
In short: (§3)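 Female Swiss Webster mice, 8 weeks old, given one oral gavage dose of 50 mg/kg as a 10 mg/mL preparation in the named vehicle (20% HPβCD suspension or 20% Kolliphor). Plasma sampled at about 0.25, 0.5, 1, 2, 4, 6, 8, 12 and 24 h, n = 3 per time point. Protein precipitated with 5 volumes acetonitrile, filtered, then LC-MS/MS. Values are averages of three mice.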

[4] = Clearance in mouse at 50 mg/kg, po in 20% HP-beta-CD; type: ADME, organism-based; parameters: dose 50 mg/kg, route oral; conditions: in vivo; in short: as §3
[5] = Cmax in mouse at 50 mg/kg, po in 20% HP-beta-CD; type: ADME, organism-based; parameters: dose 50 mg/kg, route oral; conditions: in vivo; in short: as §3
[6] = Drug uptake in mouse skeletal muscle at 50 mg/kg, po in 20% Kolliphor measured at 8 hrs post dose; type: ADME, organism-based, Muscle tissue; parameters: dose 50 mg/kg, route oral; conditions: in vivo; in short: as §1
[7] = Drug uptake in mouse fat at 50 mg/kg, po in 20% HP-beta-CD measured at 8 hrs post dose; type: ADME, organism-based, Adipose tissue; parameters: dose 50 mg/kg, route oral; conditions: in vivo; in short: as §1
Mus musculus [8] = assay: Toxicity in mouse assessed as weight loss at 12.5 to 50 mg/kg, po bid in 20% HP-beta-CD; type: organism-based; parameters: dose 12.5-50 mg/kg, route oral; conditions: in vivo
In short: (§4)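 Mice in the four-day oral treatment study were given compound bid by gavage in 20% HPβCD or 20% Kolliphor. They were watched for weight loss, mobility problems and changes in appearance throughout dosing.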

Mus musculus [9] = assay: Toxicity in mouse assessed as weight loss at 12.5 to 50 mg/kg, po bid in 20% Kolliphor; type: organism-based; parameters: dose 12.5-50 mg/kg, route oral; conditions: in vivo; in short: as §4
Liver [10] = assay: Drug uptake in mouse liver at 50 mg/kg, po in 20% HP-beta-CD measured at 8 hrs post dose; type: ADME, organism-based; parameters: dose 50 mg/kg, route oral; conditions: in vivo; in short: as §1
[11] = AUClast in mouse at 50 mg/kg, po in 20% Kolliphor; type: ADME, organism-based; parameters: time 0 - last, dose 50 mg/kg, route oral; conditions: plasma; in short: as §3
Mus musculus [12] = assay: Toxicity in mouse assessed as mobility issues at 12.5 to 50 mg/kg, po bid in 20% Kolliphor; type: organism-based; parameters: dose 12.5-50 mg/kg, route oral; conditions: in vivo; in short: as §4
Lung [13] = assay: Drug uptake in mouse lung at 50 mg/kg, po in 20% Kolliphor measured at 8 hrs post dose; type: ADME, organism-based; parameters: dose 50 mg/kg, route oral; conditions: in vivo; in short: as §1
[14] = Drug uptake in mouse skeletal muscle at 50 mg/kg, po in 20% HP-beta-CD measured at 8 hrs post dose; type: ADME, organism-based, Muscle tissue; parameters: dose 50 mg/kg, route oral; conditions: in vivo; in short: as §1
Mus musculus [15] = assay: Toxicity in mouse assessed as change in appearance at 12.5 to 50 mg/kg, po bid in 20% Kolliphor; type: organism-based; parameters: dose 12.5-50 mg/kg, route oral; conditions: in vivo; in short: as §4
[16] = Tmax in mouse at 50 mg/kg, po in 20% HP-beta-CD; type: ADME, organism-based; parameters: dose 50 mg/kg, route oral; conditions: in vivo; in short: as §3
[17] = Cmax in mouse at 50 mg/kg, po in 20% Kolliphor; type: ADME, organism-based; parameters: dose 50 mg/kg, route oral; conditions: in vivo; in short: as §3
[18] = AUClast in mouse at 50 mg/kg, po in 20% HP-beta-CD; type: ADME, organism-based, Plasma; parameters: time 0 - last, dose 50 mg/kg, route oral; conditions: plasma; in short: as §3
Trypanosoma cruzi [19] = assay: Antitrypanosomal activity against Trypanosoma cruzi Y luc infected in mouse assessed as inhibition of parasitemia at 50 mg/kg, po bid in 20% HP-beta-CD administered for 4 consecutive days starting on day 3 of infection measured on day 7 post infection relative to vehicle-treated control; type: functional, organism-based; parameters: dose 50 mg/kg; in short: as §2
Intestine [20] = assay: Drug uptake in mouse intestine at 50 mg/kg, po in 20% Kolliphor measured at 8 hrs post dose; type: ADME, organism-based; parameters: dose 50 mg/kg, route oral; conditions: in vivo; in short: as §1
[21] = Half life in mouse at 50 mg/kg, po in 20% Kolliphor; type: ADME, organism-based; parameters: dose 50 mg/kg, route oral; conditions: in vivo; in short: as §3
[22] = Tmax in mouse at 50 mg/kg, po in 20% Kolliphor; type: ADME, organism-based; parameters: dose 50 mg/kg, route oral; conditions: in vivo; in short: as §3
Heart [23] = assay: Drug uptake in mouse heart at 50 mg/kg, po in 20% HP-beta-CD measured at 8 hrs post dose; type: ADME, organism-based; parameters: dose 50 mg/kg, route oral; conditions: in vivo; in short: as §1
Heart [24] = assay: Drug uptake in mouse heart at 50 mg/kg, po in 20% Kolliphor measured at 8 hrs post dose; type: ADME, organism-based; parameters: dose 50 mg/kg, route oral; conditions: in vivo; in short: as §1
Mus musculus [25] = assay: Toxicity in mouse assessed as change in appearance at 12.5 to 50 mg/kg, po bid in 20% HP-beta-CD; type: organism-based; parameters: dose 12.5-50 mg/kg, route oral; conditions: in vivo; in short: as §4
[26] = Drug uptake in mouse fat at 50 mg/kg, po in 20% Kolliphor measured at 8 hrs post dose; type: ADME, organism-based, Adipose tissue; parameters: dose 50 mg/kg, route oral; conditions: in vivo; in short: as §1
[27] = Clearance in mouse at 50 mg/kg, po in 20% Kolliphor; type: ADME, organism-based; parameters: dose 50 mg/kg, route oral; conditions: in vivo; in short: as §3
Intestine [28] = assay: Drug uptake in mouse intestine at 50 mg/kg, po in 20% HP-beta-CD measured at 8 hrs post dose; type: ADME, organism-based; parameters: dose 50 mg/kg, route oral; conditions: in vivo; in short: as §1
Lung [29] = assay: Drug uptake in mouse lung at 50 mg/kg, po in 20% HP-beta-CD measured at 8 hrs post dose; type: ADME, organism-based; parameters: dose 50 mg/kg, route oral; conditions: in vivo; in short: as §1
Trypanosoma cruzi [30] = assay: Antitrypanosomal activity against Trypanosoma cruzi Y luc infected in mouse assessed as inhibition of parasitemia at 50 mg/kg, po bid in 20% Kolliphor administered for 4 consecutive days starting on day 3 of infection measured on day 7 post infection relative to vehicle-treated control; type: functional; in short: as §2
[31] = target: Sterol 14-alpha demethylase (Trypanosoma cruzi (strain CL Brener), UniProt Q7Z1V1); assay: Binding affinity to Trypanosoma cruzi CYP51 by UV-vis titration method; conditions: read-out: Kd(app)
Sequence of Sterol 14-alpha demethylase (Q7Z1V1 whole entry): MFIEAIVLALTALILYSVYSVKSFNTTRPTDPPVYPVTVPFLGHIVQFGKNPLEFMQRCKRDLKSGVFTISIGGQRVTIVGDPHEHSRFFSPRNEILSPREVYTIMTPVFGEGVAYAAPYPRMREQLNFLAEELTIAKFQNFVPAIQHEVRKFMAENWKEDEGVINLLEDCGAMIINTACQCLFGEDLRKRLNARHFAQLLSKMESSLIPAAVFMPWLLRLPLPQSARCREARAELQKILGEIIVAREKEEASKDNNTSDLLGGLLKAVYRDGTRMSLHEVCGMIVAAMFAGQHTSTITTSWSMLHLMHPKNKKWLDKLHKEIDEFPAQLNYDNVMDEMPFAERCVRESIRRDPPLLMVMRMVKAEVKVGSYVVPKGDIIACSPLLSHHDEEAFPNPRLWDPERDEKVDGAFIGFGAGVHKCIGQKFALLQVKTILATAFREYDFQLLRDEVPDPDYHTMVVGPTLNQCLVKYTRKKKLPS

Mus musculus [32] = assay: Toxicity in mouse assessed as mobility issues at 12.5 to 50 mg/kg, po bid in 20% HP-beta-CD; type: organism-based; parameters: dose 12.5-50 mg/kg, route oral; conditions: in vivo; in short: as §4
C2C12 = assay: Cytotoxicity against mouse C2C12 cells up to 10 uM; type: cell-based
In short: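 Mouse C2C12 myoblasts infected with T. cruzi CA-I/72, then exposed at 24 h postinfection to compound at 10 μM down to 5 pM in 5-fold steps for 72 h at 37 °C. Cells fixed in paraformaldehyde, stained with DAPI and scored by automated imaging. Triplicate wells; uninfected and infected untreated wells as controls.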

In the case of `O=C(N[C@H](Cc1c[nH]c2ccccc12)C(=O)Nc1ccncc1)c1ccc(N2CCN(c3ccc(F)cc3F)CC2)cc1F`, the Drug uptake (Liver [1]) is reported as “Active”, the inhibition (Trypanosoma cruzi [2]) is reported as “Active” and the half-life [3] is reported as 6.88 h. For the same compound, the CL/F [4] was 42.8 mL/min/kg, the Cmax [5] was 3.27 µM and the Drug uptake [6] was “Active”. For the same compound, the Drug uptake [7] was “Active”, the Activity (Mus musculus [8]) was “Non-toxic” and the Activity (Mus musculus [9]) was “Non-toxic”. The Drug uptake (Liver [10]) was “Active”, the AUC(0-t) [11] was 29.6 µM·h and the Activity (Mus musculus [12]) was “Non-toxic”. The Drug uptake (Lung [13]) was “Active”, the Drug uptake [14] was “Active” and the Activity (Mus musculus [15]) was “Non-toxic”. The Tmax [16] was 4.67 h, the Cmax [17] was 5.94 µM and the AUC(0-t) [18] was 16.7 µM·h. The inhibition (Trypanosoma cruzi [19]) was “Active”, the Drug uptake (Intestine [20]) was “Active” and the half-life [21] was 4.39 h. The Tmax [22] was 2.33 h, the Drug uptake (Heart [23]) was “Active” and the Drug uptake (Heart [24]) was “Active”. The Activity (Mus musculus [25]) was “Non-toxic”, the Drug uptake [26] was “Active” and the CL/F [27] was 38.8 mL/min/kg. The Drug uptake (Intestine [28]) was “Active”, the Drug uptake (Lung [29]) was “Active” and the inhibition in vivo at 50 mg/kg (Trypanosoma cruzi [30]) was 98.4%. The Kd [31] was at most 10 nM, the Activity (Mus musculus [32]) was “Non-toxic” and the Activity (C2C12) was “Non-toxic”.
